Read-outs that look alike come from different tables or passages of the source.
Tests used:
[1] = molecular target: T1, N-terminally labelled Nluc-Sirt2 fusion protein (Homo sapiens, UniProt Q8IXJ6); test: NanoBRET assay, N-terminal Nluc-Sirt2 fusion in HEK293T cells
T1 sequence (Q8IXJ6 50-356): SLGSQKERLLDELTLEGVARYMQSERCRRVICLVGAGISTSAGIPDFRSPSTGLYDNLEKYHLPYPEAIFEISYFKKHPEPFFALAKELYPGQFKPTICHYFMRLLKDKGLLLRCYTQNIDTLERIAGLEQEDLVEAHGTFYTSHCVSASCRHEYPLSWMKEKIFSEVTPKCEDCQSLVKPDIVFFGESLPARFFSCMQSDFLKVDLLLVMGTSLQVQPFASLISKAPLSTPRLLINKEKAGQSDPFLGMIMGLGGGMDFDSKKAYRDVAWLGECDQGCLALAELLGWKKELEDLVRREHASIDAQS

Sirt2 [2] = molecular target: T2, Sirt2 (Homo sapiens, UniProt Q8IXJ6); settings: read-out: In vitro Sirt2 activity assay IC50; cited from earlier work
T2 sequence (Q8IXJ6 56-356): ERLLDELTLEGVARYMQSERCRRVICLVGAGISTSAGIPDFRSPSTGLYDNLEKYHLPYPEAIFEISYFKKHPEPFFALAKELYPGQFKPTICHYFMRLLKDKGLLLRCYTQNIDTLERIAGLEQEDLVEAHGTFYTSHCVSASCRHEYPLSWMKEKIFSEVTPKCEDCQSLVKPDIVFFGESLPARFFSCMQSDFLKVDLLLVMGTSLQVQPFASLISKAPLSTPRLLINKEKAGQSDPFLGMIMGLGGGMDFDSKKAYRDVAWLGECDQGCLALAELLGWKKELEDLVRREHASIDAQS

PC-3M-luc cells [3] = test: Migration assay; type: cell-based, human
Sirt2_56-356 [4] = molecular target: T3, Sirt2_56-356 (Homo sapiens, UniProt Q8IXJ6); test: Sirtuin deacetylation activity assay; type: biochemical
T3 sequence (Q8IXJ6 56-356): T2 sequence (Q8IXJ6 56-356)

human recombinant HDAC6 = molecular target: T4, human recombinant HDAC6 (Homo sapiens, UniProt Q9UBN7); test: HDAC6 activity assay; type: biochemical
T4 sequence (Q9UBN7 1-1215): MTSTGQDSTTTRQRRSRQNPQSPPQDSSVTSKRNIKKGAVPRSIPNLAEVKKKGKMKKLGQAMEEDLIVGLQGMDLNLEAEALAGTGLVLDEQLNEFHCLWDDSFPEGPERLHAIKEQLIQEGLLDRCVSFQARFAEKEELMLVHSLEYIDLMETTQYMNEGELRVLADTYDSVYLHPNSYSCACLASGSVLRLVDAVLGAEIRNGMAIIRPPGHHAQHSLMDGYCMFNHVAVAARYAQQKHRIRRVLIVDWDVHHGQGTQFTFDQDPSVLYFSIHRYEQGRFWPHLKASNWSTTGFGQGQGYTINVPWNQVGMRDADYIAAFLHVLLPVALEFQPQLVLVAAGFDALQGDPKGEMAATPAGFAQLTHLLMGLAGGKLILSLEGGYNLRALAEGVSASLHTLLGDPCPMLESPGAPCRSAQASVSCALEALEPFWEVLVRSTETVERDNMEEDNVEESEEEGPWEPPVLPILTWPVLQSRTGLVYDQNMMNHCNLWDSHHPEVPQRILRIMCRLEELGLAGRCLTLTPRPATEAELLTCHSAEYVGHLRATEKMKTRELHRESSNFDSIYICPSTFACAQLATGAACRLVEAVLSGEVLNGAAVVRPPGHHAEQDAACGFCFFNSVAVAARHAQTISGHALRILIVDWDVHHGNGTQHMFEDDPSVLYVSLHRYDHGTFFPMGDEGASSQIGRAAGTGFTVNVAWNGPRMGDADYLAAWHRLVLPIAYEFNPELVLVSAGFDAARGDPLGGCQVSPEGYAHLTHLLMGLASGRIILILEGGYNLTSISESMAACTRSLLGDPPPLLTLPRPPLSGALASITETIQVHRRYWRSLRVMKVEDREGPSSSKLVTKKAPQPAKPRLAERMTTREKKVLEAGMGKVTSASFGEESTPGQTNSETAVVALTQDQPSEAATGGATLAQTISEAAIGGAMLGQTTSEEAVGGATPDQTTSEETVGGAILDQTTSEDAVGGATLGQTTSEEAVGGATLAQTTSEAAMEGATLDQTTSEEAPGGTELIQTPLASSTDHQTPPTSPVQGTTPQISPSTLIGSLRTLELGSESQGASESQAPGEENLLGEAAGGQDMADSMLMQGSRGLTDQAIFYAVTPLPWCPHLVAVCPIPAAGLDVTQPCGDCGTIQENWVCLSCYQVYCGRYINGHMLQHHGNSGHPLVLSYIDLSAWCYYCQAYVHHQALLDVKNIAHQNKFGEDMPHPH
Summary of the method: (§1)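 Enzyme was incubated with serially diluted test compound in DMSO and ZMAL (added from a 126 μM solution) for 90 min at 37 °C. Stop solution (33 μM trichostatin A, 6 mg/mL trypsin) was added, followed by 30 min at 37 °C. Fluorescence read at Ex 390 / Em 460 nm.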

Sirt2_56-356 [5] = molecular target: T3, Sirt2_56-356; test: Fluorescence polarization assay; type: binding
Sirt1_134-747 = molecular target: T5, Sirt1_134-747 (Homo sapiens, UniProt Q96EB6); test: Sirtuin deacetylation activity assay; type: biochemical
T5 sequence (Q96EB6 134-747): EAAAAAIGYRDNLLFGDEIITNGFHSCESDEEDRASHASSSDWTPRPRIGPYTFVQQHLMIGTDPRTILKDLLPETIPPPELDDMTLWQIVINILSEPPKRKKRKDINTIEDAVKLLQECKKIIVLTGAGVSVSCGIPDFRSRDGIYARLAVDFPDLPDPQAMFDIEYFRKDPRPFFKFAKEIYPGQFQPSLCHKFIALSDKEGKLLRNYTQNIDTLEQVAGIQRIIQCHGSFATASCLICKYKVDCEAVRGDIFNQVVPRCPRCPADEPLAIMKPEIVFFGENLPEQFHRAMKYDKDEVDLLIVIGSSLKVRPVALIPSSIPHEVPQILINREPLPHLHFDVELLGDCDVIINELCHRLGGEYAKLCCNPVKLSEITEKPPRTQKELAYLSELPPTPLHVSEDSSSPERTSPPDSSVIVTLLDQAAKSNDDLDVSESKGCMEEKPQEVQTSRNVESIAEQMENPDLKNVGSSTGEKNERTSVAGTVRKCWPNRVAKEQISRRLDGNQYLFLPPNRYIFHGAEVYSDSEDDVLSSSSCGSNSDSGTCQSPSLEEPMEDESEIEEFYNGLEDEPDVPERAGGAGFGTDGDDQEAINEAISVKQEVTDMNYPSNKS

Sirt3_118-395 = molecular target: T6, Sirt3_118-395 (Homo sapiens, UniProt Q9NTG7); test: Sirtuin deacetylation activity assay; type: biochemical
T6 sequence (Q9NTG7 118-395): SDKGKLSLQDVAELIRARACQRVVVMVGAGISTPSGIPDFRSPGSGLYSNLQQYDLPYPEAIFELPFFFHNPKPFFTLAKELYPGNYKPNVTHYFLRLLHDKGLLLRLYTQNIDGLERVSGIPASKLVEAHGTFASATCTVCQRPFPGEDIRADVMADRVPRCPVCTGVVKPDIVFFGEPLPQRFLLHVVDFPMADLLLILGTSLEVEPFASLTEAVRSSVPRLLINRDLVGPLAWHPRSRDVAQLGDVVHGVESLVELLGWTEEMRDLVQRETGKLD

Sirt2_56-356 [6] = molecular target: T3, Sirt2_56-356; test: Sirt2 demyristoylation activity assay; type: biochemical
human recombinant HDAC1 = human recombinant HDAC1 (Homo sapiens, UniProt Q13547); test: HDAC1 activity assay; type: biochemical
Chain of human recombinant HDAC1 (Q13547 whole entry): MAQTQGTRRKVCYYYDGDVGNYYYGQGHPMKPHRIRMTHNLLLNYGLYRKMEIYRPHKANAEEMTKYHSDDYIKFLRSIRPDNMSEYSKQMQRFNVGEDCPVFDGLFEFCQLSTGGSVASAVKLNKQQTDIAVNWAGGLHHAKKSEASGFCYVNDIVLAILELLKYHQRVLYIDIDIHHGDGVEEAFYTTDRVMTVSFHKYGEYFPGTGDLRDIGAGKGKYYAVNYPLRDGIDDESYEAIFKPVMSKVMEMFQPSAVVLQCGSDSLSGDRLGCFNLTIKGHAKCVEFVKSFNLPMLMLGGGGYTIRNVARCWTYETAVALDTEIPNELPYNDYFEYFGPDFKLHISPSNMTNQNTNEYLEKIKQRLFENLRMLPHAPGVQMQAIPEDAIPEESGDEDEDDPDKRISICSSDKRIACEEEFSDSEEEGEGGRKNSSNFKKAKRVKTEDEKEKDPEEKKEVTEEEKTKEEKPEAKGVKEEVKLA
Summary of the method: as §1

[7] = system: α-tubulin acetylation in PC-3M-luc cells; test: Acetylation levels of α-tubulin by immunofluorescence; type: cell-based, human; settings: 20 μM, 5 hours
Summary of the method: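 PC-3M-luc cells were plated at 20 000 per well, incubated overnight at 37 °C and 5% CO2, then exposed to 20 μM test compound for 5 h. They were fixed in 4% PFA for 8–10 min at RT and extracted with PBS/0.1% Triton X-100. Blocking used PBS/0.1% Triton/5% FCS. […] Read-out was immunofluorescence microscopy.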

PC-3M-luc cells [8] = test: Cell viability assay; type: cell-based, human; settings: 3 days vs 5 days
[9] = system: KRas4a fatty acylation in HEK293T cells; test: In cell inhibition of SIRT2 defatty-acylation of KRas-4a; type: cell-based, human; settings: 25 μM
HGC-27 cells = test: Cell viability assay; type: cell-based; settings: Homo sapiens
Summary of the method: (§2)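 MTS/PMS (20:1) viability assay. Cells were seeded at 2000 per well with test compound or vehicle (0.5% DMSO final) and incubated 72 or 120 h at 37 °C, 5% CO2. Absorbance was read 2–4 h after reagent addition. Media: HEK293T in DMEM with 10% FBS, 2 mM glutamine and 1% pen-strep; HGC-27 in DMEM:Ham's 12 (1:1) with 5% FCS.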

PC-3M-luc cells [10] = test: Colony Forming Unit; type: cell-based, human
Summary of the method: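 PC-3M-luc cells were grown in RPMI 1640 with 10% FBS, 2 mM glutamine and 1% pen-strep, then seeded at 250 cells per well. After 2–3 h, test compound or vehicle was added (0.5% DMSO final) and plates were incubated 7 days at 37 °C, 5% CO2. Cells were PBS-washed, fixed in 4% PFA for 20 min at RT and stained with 0.01% crystal violet for 30 min. Colonies were then counted.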

HEK293T cells = test: Cell viability assay; type: cell-based; settings: Homo sapiens, HEK-293T
Summary of the method: as §2

[11] = system: c-Myc protein levels in PC-3M-luc cells; test: Western blot of c-Myc protein levels; type: cell-based, human; settings: 24 h
Sirt2 [12] = molecular target: T2, Sirt2; test: Determination of kinetic parameters for ZMAL and ZMML; type: biochemical; settings: substrate of Sirt2; mean ± SD (n = 3)
[13] = tracer 13 2 μM, HEK293T, 2 h, mean ± SD
[14] = In vitro Sirt2 activity assay IC50, Table 2

SMILES | IC50 (human recombinant HDAC6) [µM] | IC50 (Sirt1_134-747) [µM] | IC50 (Sirt3_118-395) [µM] | IC50 (human recombinant HDAC1) [µM] | IC50 (Sirt2_56-356 [6]) [µM] | IC50 (Sirt2_56-356 [4]; [14]) [µM] | IC50 [1] [µM] | also measured
O=C(NCc1cccnc1)c1ccc2c(c1)C1C3CCC(C3)C1C(c1ccccc1)N2 (stereo not drawn) [AEM2, reference compound] | – | – | – | – | – | – | – | IC50 ([1]; read-out: NanoBRET assay IC50, tracer 13 2 μM, HEK293T, 2 h, mean ± SD): 5.2 ± 0.2 µM; IC50 (Sirt2 [2]): 3.8 µM
CCCCCCCC(=O)Nc1ncc(Cc2cccc(OCc3cn(CCOC)nn3)c2)s1 [Compound 5] | > 100 | > 100 | > 100 | > 100 | – | – | – | inhibition at 10 µM (PC-3M-luc cells [3]; Homo sapiens, read-out: migration inhibition): 35%; IC50 (Sirt2_56-356 [4]; Sirt2 Deacet. IC50, mean ± SD): 0.46 ± 0.21 µM; NanoBRET assay IC50 [1, 13]: did not detect cellular Sirt2 binding; Sirt2 binding in the FP assay compared to SirReal2 (in words) (Sirt2_56-356 [5]): weaker binding; inhibition at 20 µM (Sirt2_56-356 [6]; read-out: Sirt2 Demyr. percentage of inhibition): 23.2%
COCCn1cc(COc2cccc(Cc3cnc(NC(=O)CSc4nc(-c5ccccc5)cc(-c5ccccc5)n4)s3)c2)nn1 [Compound 7] | > 100 | > 100 | > 100 | > 100 | > 100 | – | – | IC50 (Sirt2_56-356 [4]; Sirt2 Deacet. IC50, mean ± SD): 620 ± 72 µM; decreased potency compared to the positive control SirReal2 (Sirt2_56-356 [4]; Sirt2 deacetylation): more than 1000 fold; NanoBRET assay IC50 [1, 13]: did not detect cellular Sirt2 binding; Sirt2 binding in the FP assay compared to SirReal2 (in words) (Sirt2_56-356 [5]): weaker binding; acetylation levels of α-tubulin [7]: Only weak effects
Cc1cc(C)nc(SCC(=O)Nc2ncc(Cc3cccc(OCc4cn(Cc5ccccc5C)nn4)c3)s2)n1 [Compound 8] | > 100 | > 100 | > 100 | > 100 | 3.9 ± 0.2 | 0.16 ± 0.02 | 1 ± 0.05 | –
Cc1ccc(Cn2cc(COc3cccc(Cc4cnc(NC(=O)CSc5nc(C)cc(C)n5)s4)c3)nn2)cc1 [Compound 9] | > 100 | > 100 | > 100 | > 100 | 2 ± 0.3 | 0.17 ± 0.02 | 0.4 ± 0.02 | –
Cc1cc(C)nc(SCC(=O)Nc2ncc(Cc3cccc(OCc4cn(Cc5ccc(OCCN6CCOCC6)cc5)nn4)c3)s2)n1 [Compound 12] | > 100 | > 100 | > 100 | > 100 | – | 0.12 ± 0.01 | 0.098 ± 0.004 | concentration-dependent effect on cell migration (PC-3M-luc cells [3]): concentration-dependent inhibition of migration; NanoBRET binding in digitonin permeabilized vs untreated cells ([1]; digitonin 50 μg mL−1): None of the tested compounds revealed significant differences in the NanoBRET signals between permeabilized (digitonin) and untreated cells; dependence of the effect on cell viability on incubation time (PC-3M-luc cells [8]): higher effects on the cell viability of PC-3M-luc cells could be observed after prolonged incubation time; IC50 (Sirt2_56-356 [5]): 0.07 ± 0.02 µM; acetylation levels of α-tubulin [7]: elevated; KRas4a acylation levels (in words) [9]: increased acylation levels of KRas4a compared to DMSO treated cells; GI50 (HGC-27 cells): 8.21 ± 0.59 µM; effect on colony formation (in words) (PC-3M-luc cells [10]): Colony formation was almost completely prevented; GI50 (HEK293T cells): 7.7 ± 0.71 µM; c-Myc protein levels (in words) ([11]; 10 μM): completely absent; concentration dependence of c-Myc levels [11]: reduced in a concentration-dependent manner
CC(=O)NCCCCC(NC(=O)OCc1ccccc1)C(=O)Nc1ccc2c(C)cc(=O)oc2c1 (stereo not drawn) [ZMAL, Z-(Ac)Lys-AMC] | – | – | – | – | – | – | – | Km (Sirt2 [12]): 510 ± 95 µM
CCCCCCCCCCCCCC(=O)NCCCCC(NC(=O)OCc1ccccc1)C(=O)Nc1ccc2c(C)cc(=O)oc2c1 (stereo not drawn) [ZMML] | – | – | – | – | – | – | – | Km (Sirt2 [12]): 6.7 ± 1 µM

Reference: paper PMC8985159 (RSC Chemical Biology, 2022)
